Data from ChEMBL document CHEMBL4118286, “Design, synthesis and evaluation of novel bivalent β-carboline derivatives as multifunctional agents for the treatment of Alzheimer's disease” (Bioorg Med Chem, 2018).
pIC50: −log10 of the molar value. The source made the active and inactive calls. No cut-off for these calls is given here.

Legend:
Cholinesterase = Cholinesterase (Equus caballus, UniProt P81908); test: Inhibition of equine serum BChE using butyrylthiocholine iodide as substrate preincubated for 2 mins followed by substrate addition and measured after 2 mins by Ellman's method; settings: for pIC50: read-out: IC50
Outline: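 Equine serum BuChE (Type VI-S) inhibition measured by the Ellman method. IC50 is the inhibitor concentration giving 50% enzyme inactivation, reported as mean ± SEM of three experiments.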

Acetylcholinesterase = Acetylcholinesterase (Electrophorus electricus, UniProt O42275); test: Inhibition of electric eel AChE using acetylthiocholine iodide as substrate preincubated for 2 mins followed by substrate addition and measured after 2 mins by Ellman's method; settings: for pIC50: read-out: IC50
[1] = Selectivity index, ratio of IC50 for electric eel AChE to IC50 for equine serum BChE
Outline: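 Electric eel AChE (Type VI-S) and equine serum BuChE (Type VI-S) were each assayed by the Ellman method, with IC50 as mean ± SEM of three experiments. Selectivity index was calculated as IC50(AChE)/IC50(BuChE).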

[2] = molecular target: Amyloid-beta precursor protein (Homo sapiens) (UniProt P05067); test: Inhibition of self-induced human amyloid beta (1 to 42) aggregation at 25 uM after 24 hrs by thioflavin-T based fluorescence assay relative to control
Outline: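 Thioflavin T fluorescence assay of self-induced Aβ1-42 aggregation, with test compound present at 25 μM and resveratrol as the positive control. Inhibition is given in percent as mean ± SD of at least three independent experiments.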

SH-SY5Y [3] = test: Neurotoxicity against human SH-SY5Y cells assessed as decrease in cell viability at 1 to 10 uM after 24 hrs by MTT assay; assay type: toxicity, cell-based
Outline: (§1)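 Cytotoxicity assay: SH-SY5Y cells were incubated with compound at 1, 2.5, 5 or 10 μM for 24 h. Viability was determined by MTT and expressed as percent of control, mean ± SD of 3 independent experiments.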

SH-SY5Y [4] = test: Neuroprotective activity against okadaic acid-induced cell death in human SH-SY5Y cells assessed as cell viability at 1 uM after 24 hrs by MTT assay (reference value: 53.1%); assay type: functional; settings: read-out: Activity
[5] = Neurotoxicity against human SH-SY5Y cells assessed as cell viability at 10 uM after 24 hrs by MTT assay relative to control; assay type: toxicity, cell-based; settings: read-out: Activity; outline: as §1
SH-SY5Y [6] = test: Neuroprotective activity against amyloid beta (1 to 42)-induced neurodegeneration in human SH-SY5Y cells assessed as cell viability at 1 uM after 48 hrs by MTT assay (reference value: 54.2%); assay type: functional; settings: read-out: Activity
Outline: (§2)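 SH-SY5Y neuroblastoma cells were exposed to Aβ1-42 (30 μM) for 48 h, with or without compound at 1 or 5 μM. Viability was measured by MTT assay against Aβ1-42-only and untreated controls. Data are mean ± SEM of three experiments, each run in triplicate.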

SH-SY5Y [7] = test: Neuroprotective activity against H2O2-induced oxidative stress in human SH-SY5Y cells assessed as cell viability at 1 uM after 24 hrs by MTT assay (reference value: 57.2%); assay type: functional; settings: read-out: Activity
Outline: (§3)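 SH-SY5Y cells were treated with H₂O₂ (300 μM) for 24 h, with compound (1 or 5 μM) co-treated. Viability was read by MTT and compared with H₂O₂-only and untreated controls. Data are mean ± SEM of three experiments, each run in triplicate.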

SH-SY5Y [8] = test: Neuroprotective activity against amyloid beta (1 to 42)-induced neurodegeneration in human SH-SY5Y cells assessed as cell viability at 5 uM after 48 hrs by MTT assay (reference value: 54.2%); assay type: functional; settings: read-out: Activity; outline: as §2
[9] = Neurotoxicity against human SH-SY5Y cells assessed as cell viability at 2.5 uM after 24 hrs by MTT assay relative to control; assay type: toxicity, cell-based; settings: read-out: Activity; outline: as §1
[10] = Neurotoxicity against human SH-SY5Y cells assessed as cell viability at 5 uM after 24 hrs by MTT assay relative to control; assay type: toxicity, cell-based; settings: read-out: Activity; outline: as §1
SH-SY5Y [11] = test: Neuroprotective activity against H2O2-induced oxidative stress in human SH-SY5Y cells assessed as cell viability at 5 uM after 24 hrs by MTT assay (reference value: 57.2%); assay type: functional; settings: read-out: Activity; outline: as §3
[12] = Neurotoxicity against human SH-SY5Y cells assessed as cell viability at 1 uM after 24 hrs by MTT assay relative to control; assay type: toxicity, cell-based; settings: read-out: Activity; outline: as §1
SH-SY5Y [13] = test: Neuroprotective activity against amyloid beta (1 to 42)-induced neurodegeneration in human SH-SY5Y cells assessed as increase in cell viability at 1 to 5 uM after 48 hrs by MTT assay; assay type: functional, cell-based; outline: as §2
[14] = molecular target: Cholinesterase (Equus caballus) (UniProt P81908); test: Potency index, ratio of donepezil IC50 to compound IC50 for equine serum BChE
SH-SY5Y [15] = test: Neuroprotective activity against amyloid beta (1 to 42)-induced neurodegeneration in human SH-SY5Y cells assessed as increase in cell viability at 1 uM after 48 hrs by MTT assay; assay type: functional, cell-based; outline: as §2
SH-SY5Y [16] = test: Neuroprotective activity against okadaic acid-induced cell death in human SH-SY5Y cells assessed as increase in cell viability at 1 uM after 24 hrs by MTT assay; assay type: functional, cell-based

Sequence of Acetylcholinesterase (O42275 whole entry): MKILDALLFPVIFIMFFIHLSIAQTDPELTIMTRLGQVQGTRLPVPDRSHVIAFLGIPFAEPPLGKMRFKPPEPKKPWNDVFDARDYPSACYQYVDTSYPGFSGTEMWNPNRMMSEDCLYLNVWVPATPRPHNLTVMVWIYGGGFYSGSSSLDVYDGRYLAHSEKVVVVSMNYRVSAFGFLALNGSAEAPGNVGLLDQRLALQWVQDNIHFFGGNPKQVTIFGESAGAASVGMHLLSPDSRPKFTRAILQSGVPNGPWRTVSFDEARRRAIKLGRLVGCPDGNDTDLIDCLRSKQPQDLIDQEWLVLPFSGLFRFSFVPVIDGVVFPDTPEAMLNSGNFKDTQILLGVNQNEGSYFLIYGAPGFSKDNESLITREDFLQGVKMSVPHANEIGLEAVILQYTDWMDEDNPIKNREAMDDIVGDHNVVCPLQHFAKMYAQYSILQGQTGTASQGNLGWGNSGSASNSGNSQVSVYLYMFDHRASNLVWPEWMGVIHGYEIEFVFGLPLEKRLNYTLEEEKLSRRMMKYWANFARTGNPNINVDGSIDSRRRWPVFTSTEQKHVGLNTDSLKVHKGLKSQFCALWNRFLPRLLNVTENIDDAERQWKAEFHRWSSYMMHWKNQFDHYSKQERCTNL
Sequence of Amyloid-beta precursor protein (Homo sapiens) (P05067 whole entry): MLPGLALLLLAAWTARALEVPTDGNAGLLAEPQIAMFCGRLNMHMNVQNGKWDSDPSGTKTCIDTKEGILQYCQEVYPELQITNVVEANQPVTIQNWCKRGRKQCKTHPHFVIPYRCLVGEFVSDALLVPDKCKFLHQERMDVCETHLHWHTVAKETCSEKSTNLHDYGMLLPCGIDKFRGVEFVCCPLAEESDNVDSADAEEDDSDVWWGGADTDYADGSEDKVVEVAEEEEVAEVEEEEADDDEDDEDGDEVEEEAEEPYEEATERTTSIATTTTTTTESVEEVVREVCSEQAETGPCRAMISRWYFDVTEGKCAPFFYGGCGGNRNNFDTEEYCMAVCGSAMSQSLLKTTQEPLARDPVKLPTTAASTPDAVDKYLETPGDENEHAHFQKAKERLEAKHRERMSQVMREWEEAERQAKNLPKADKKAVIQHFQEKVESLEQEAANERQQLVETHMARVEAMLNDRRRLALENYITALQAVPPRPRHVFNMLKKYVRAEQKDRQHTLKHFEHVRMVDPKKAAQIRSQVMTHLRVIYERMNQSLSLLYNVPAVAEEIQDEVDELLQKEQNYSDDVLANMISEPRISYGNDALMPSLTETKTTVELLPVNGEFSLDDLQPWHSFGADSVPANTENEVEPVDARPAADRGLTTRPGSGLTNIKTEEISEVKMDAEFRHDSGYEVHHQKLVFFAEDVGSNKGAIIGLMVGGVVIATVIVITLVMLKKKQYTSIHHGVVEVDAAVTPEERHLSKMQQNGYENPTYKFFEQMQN
Sequence of Cholinesterase (P81908 whole entry): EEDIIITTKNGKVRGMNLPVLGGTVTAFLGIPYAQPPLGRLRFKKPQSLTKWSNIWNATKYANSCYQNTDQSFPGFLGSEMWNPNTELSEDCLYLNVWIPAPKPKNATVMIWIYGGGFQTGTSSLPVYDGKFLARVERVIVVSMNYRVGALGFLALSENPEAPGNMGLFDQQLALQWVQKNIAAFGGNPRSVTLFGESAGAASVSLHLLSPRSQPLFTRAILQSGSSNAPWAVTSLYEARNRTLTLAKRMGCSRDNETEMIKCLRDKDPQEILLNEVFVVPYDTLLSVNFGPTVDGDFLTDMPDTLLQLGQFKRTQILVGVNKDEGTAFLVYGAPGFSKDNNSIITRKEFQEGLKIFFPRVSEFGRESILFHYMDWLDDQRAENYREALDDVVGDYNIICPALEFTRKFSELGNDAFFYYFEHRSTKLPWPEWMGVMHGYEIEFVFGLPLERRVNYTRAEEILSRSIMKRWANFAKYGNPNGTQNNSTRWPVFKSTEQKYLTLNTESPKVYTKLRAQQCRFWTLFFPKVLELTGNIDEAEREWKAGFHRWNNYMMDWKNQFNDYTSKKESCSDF
Sequence of Cholinesterase (Equus caballus) (P81908 whole entry): as above

| SMILES | IC50 (Cholinesterase) | IC50 (Acetylcholinesterase) | Ratio IC50 [1] | pIC50 (Cholinesterase) | inhibition [2] | pIC50 (Acetylcholinesterase) | other results |
| --- | --- | --- | --- | --- | --- | --- | --- |
| COC(=O)c1cc2c3ccccc3n(CCCN3CCN(CCCn4c5ccccc5c5cc(C(=O)OC)nc(-c6ccccc6)c54)CC3)c2c(-c2ccccc2)n1 | Not Active | Not Active | inactive | – | – | – | – |
| COC(=O)c1cc2c3ccccc3n(CCCCN(C)CCN(C)CCCCn3c4ccccc4c4cc(C(=O)OC)nc(C)c43)c2c(C)n1 | – | – | 6.4 | 5.82 | 65.5% | 5.02 | Activity (SH-SY5Y [3]): Toxic |
| COC(=O)C1Cc2c([nH]c3ccccc23)C(C)N1 (centres undefined) | Not Active | Not Active | inactive | – | – | – | – |
| COC(=O)C1Cc2c([nH]c3ccccc23)C(c2ccccc2)N1 (centres undefined) | Not Active | Not Active | inactive | – | – | – | – |
| COC(=O)C1Cc2c([nH]c3ccccc23)C(C)N1C(=O)CCN1CCN(CCC(=O)N2C(C(=O)OC)Cc3c([nH]c4ccccc34)C2C)CC1 (centres undefined) | – | – | – | – | 65.6% | 4.70 | viability at 1 µM (SH-SY5Y [4]): 97.1%; viability at 24 h, 10 µM [5]: 90.9%; viability at 1 µM (SH-SY5Y [6]): 95.4%; viability at 1 µM (SH-SY5Y [7]): 82.2%; viability at 5 µM (SH-SY5Y [8]): 85.4%; viability at 24 h, 2.5 µM [9]: 99.9%; viability at 24 h, 5 µM [10]: 102%; viability at 5 µM (SH-SY5Y [11]): 76%; viability at 24 h, 1 µM [12]: 103% |
| COC(=O)c1cc2c3ccccc3n(CCCCN3CCN(CCCCn4c5ccccc5c5cc(C(=O)OC)nc(-c6ccccc6)c54)CC3)c2c(-c2ccccc2)n1 | Not Active | Not Active | inactive | – | – | – | – |
| COC(=O)c1cc2c3ccccc3n(CCCCN(C)CCN(C)CCCCn3c4ccccc4c4cc(C(=O)OC)nc(-c5ccccc5)c43)c2c(-c2ccccc2)n1 | – | – | 8.7 | 5.74 | 71.5% | 4.80 | Activity (SH-SY5Y [3]): Toxic |
| COC(=O)c1cc2c3ccccc3n(CCCN(C)CCN(C)CCCn3c4ccccc4c4cc(C(=O)OC)nc(-c5ccccc5)c43)c2c(-c2ccccc2)n1 | – | – | 184 | 6.10 | 25.4% | 3.83 | Activity (SH-SY5Y [13]): inactive; viability at 24 h, 2.5 µM [9]: 93.2%; viability at 24 h, 5 µM [10]: 93.7%; viability at 24 h, 1 µM [12]: 98.2% |
| COC(=O)c1cc2c3ccccc3n(CCCCN3CCN(CCCCn4c5ccccc5c5cc(C(=O)OC)nc(C)c54)CC3)c2c(C)n1 | – | – | 1.2 | 5.01 | inactive | 4.94 | – |
| COC(=O)c1cc2c3ccccc3n(CCCN3CCN(CCCn4c5ccccc5c5cc(C(=O)OC)nc(C)c54)CC3)c2c(C)n1 | – | – | 16 | 6.15 | inactive | 4.95 | Ratio IC50 [14]: 4; Activity (SH-SY5Y [3]): Toxic |
| COC(=O)C1Cc2c([nH]c3ccccc23)CN1C(=O)CN1CCN(CC(=O)N2Cc3[nH]c4ccccc4c3CC2C(=O)OC)CC1 (centres undefined) | Not Active | Not Active | inactive | – | – | – | – |
| COC(=O)c1cc2c([nH]c3ccccc32)c(-c2ccccc2)n1 | Not Active | Not Active | inactive | – | – | – | – |
| COC(=O)C1Cc2c([nH]c3ccccc23)C(c2ccccc2)N1C(=O)CCCN1CCN(CCCC(=O)N2C(C(=O)OC)Cc3c([nH]c4ccccc34)C2c2ccccc2)CC1 (centres undefined) | Not Active | Not Active | inactive | – | – | – | – |
| COC(=O)c1cc2c([nH]c3ccccc32)c(C)n1 | Not Active | Not Active | inactive | – | – | – | – |
| COC(=O)C1Cc2c([nH]c3ccccc23)C(C)N1C(=O)CCCN1CCN(CCCC(=O)N2C(C(=O)OC)Cc3c([nH]c4ccccc34)C2C)CC1 (centres undefined) | – | – | 15.8 | 5.55 | 85.7% | 4.35 | viability at 1 µM (SH-SY5Y [4]): 101%; viability at 24 h, 10 µM [5]: 90.8%; viability at 1 µM (SH-SY5Y [7]): 90.4%; viability at 24 h, 2.5 µM [9]: 99.1%; Activity (SH-SY5Y [15]): Active; viability at 24 h, 5 µM [10]: 101%; viability at 5 µM (SH-SY5Y [11]): 85.5%; viability at 24 h, 1 µM [12]: 98.6% |
| COC(=O)C1Cc2c([nH]c3ccccc23)C(c2ccccc2)N1C(=O)CCN1CCN(CCC(=O)N2C(C(=O)OC)Cc3c([nH]c4ccccc34)C2c2ccccc2)CC1 (centres undefined) | – | – | 85.6 | 5.24 | 41.9% | 3.31 | – |
| COC(=O)C1Cc2c([nH]c3ccccc23)C(C)N1C(=O)CCN(C)CCN(C)CCC(=O)N1C(C(=O)OC)Cc2c([nH]c3ccccc23)C1C (centres undefined) | – | – | 10.6 | 5.77 | 82.7% | 4.74 | viability at 1 µM (SH-SY5Y [7]): 100%; viability at 24 h, 2.5 µM [9]: 92.8%; Activity (SH-SY5Y [15]): Active; viability at 24 h, 5 µM [10]: 92.4%; viability at 5 µM (SH-SY5Y [11]): 42.1%; viability at 24 h, 1 µM [12]: 106%; Activity (SH-SY5Y [16]): Active |
| COC(=O)C1Cc2c([nH]c3ccccc23)CN1 (centres undefined) | Not Active | Not Active | inactive | – | – | – | – |
| COC(=O)c1cc2c3ccccc3n(CCCN(C)CCN(C)CCCn3c4ccccc4c4cc(C(=O)OC)nc(C)c43)c2c(C)n1 | – | – | 6.4 | 4.81 | inactive | 4.00 | – |
| COC(=O)C1Cc2c([nH]c3ccccc23)C(C)N1C(=O)CN1CCN(CC(=O)N2C(C(=O)OC)Cc3c([nH]c4ccccc34)C2C)CC1 (centres undefined) | – | Not Active | inactive | 4.68 | 50.8% | – | – |
| COC(=O)C1Cc2c([nH]c3ccccc23)C(C)N1C(=O)CN(C)CCN(C)CC(=O)N1C(C(=O)OC)Cc2c([nH]c3ccccc23)C1C (centres undefined) | – | – | 4.3 | 5.05 | 72.3% | 4.40 | Activity (SH-SY5Y [3]): Toxic |
| COC(=O)C1Cc2c([nH]c3ccccc23)CN1C(=O)CCN(C)CCN(C)CCC(=O)N1Cc2[nH]c3ccccc3c2CC1C(=O)OC (centres undefined) | – | – | 0.9 | 4.57 | 59.2% | 4.60 | – |
| COC(=O)C1Cc2c([nH]c3ccccc23)C(c2ccccc2)N1C(=O)CN(C)CCN(C)CC(=O)N1C(C(=O)OC)Cc2c([nH]c3ccccc23)C1c1ccccc1 (centres undefined) | – | – | 4.4 | 4.84 | 65.1% | 4.19 | – |
